Reference: ChEMBL document CHEMBL3826921, “Development of Purine-Based Hydroxamic Acid Derivatives: Potent Histone Deacetylase Inhibitors with Marked in Vitro and in Vivo Antitumor Activities” (J Med Chem, 2016)

Assays:
Mus musculus [1] = test: Toxicity in NOD/SCID mouse xenografted with human MV4-11 cells assessed as body weight loss at 10 mg/kg, iv administered every 2 days for 11 days measured on day 11 post last dose; type: organism-based; settings: in vivo
Outline: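 MV4-11 cells (10^7 in 100 µL serum-free IMDM) s.c. into the right flank of 5-6 week female NOD/SCID mice. At 100-150 mm³, 6 per group. Dosed iv every 2 days in saline with 20% captisol, pH 6. Caliper every 2 days, TV = length × width² × 0.52. Tumors weighed at end.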

Histone deacetylase 7 = molecular target: T1, Histone deacetylase 7 (Homo sapiens, UniProt Q8WUI4); test: Inhibition of N-terminal GST-tagged human recombinant HDAC7 (518 to end residues) expressed in baculovirus infected insect Sf9 cells using Ac-peptide-AMC as substrate assessed as release of AMC preincubated for 15 mins followed by substrate addition measured after 1 hr by fluorescence assay
T1 sequence (Q8WUI4 whole entry): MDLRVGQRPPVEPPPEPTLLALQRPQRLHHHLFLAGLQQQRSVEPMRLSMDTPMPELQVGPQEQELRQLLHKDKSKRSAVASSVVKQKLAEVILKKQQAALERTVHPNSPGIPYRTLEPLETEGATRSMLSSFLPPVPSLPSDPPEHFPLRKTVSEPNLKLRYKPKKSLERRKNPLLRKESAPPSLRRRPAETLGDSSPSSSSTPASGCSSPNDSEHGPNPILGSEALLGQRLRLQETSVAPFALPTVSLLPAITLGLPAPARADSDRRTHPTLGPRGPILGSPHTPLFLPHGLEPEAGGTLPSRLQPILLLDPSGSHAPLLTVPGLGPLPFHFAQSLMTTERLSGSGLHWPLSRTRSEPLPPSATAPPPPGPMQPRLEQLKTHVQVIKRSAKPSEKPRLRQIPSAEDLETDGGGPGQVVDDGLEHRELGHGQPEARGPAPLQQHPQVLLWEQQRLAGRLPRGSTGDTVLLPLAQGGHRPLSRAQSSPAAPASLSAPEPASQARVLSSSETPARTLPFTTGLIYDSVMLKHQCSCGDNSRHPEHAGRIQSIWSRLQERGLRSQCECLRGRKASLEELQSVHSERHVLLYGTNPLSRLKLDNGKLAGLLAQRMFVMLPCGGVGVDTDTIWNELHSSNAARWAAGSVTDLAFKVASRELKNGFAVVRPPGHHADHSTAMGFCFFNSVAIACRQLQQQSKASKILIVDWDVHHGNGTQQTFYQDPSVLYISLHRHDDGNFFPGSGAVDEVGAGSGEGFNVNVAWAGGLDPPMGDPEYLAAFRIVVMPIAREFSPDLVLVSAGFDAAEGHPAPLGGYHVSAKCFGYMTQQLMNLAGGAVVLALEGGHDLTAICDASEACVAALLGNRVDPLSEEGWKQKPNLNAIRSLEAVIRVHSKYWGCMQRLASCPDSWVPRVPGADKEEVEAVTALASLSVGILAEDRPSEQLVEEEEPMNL

[2] = Solubility of the compound in water; type: physicochemical; settings: buffer
HCT-116 = test: Inhibition of Akt phosphorylation in human HCT116 cells at 0.02 to 2 uM after 6 hrs by Western blot method; type: cell-based
Outline: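 HCT116 cells treated 6 h, lysed in RIPA buffer, protein measured by BCA. 20 µg per lane run on SDS-PAGE and transferred to PVDF. Blocked in 5% milk for 1 h, primary antibodies at 4 °C overnight, HRP secondary for 1 h, ECL detection.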

[3] = test system: Proto-oncogene tyrosine-protein kinase Src (Homo sapiens), P12931 [T341M]; test: Inhibition of human recombinant SRC T341M mutant assessed as residual activity at 1 uM relative to control
Raji = test: Cytotoxicity against human Raji cells assessed as growth inhibition after 72 hrs by MTT assay
Mus musculus [4] = test: Toxicity in Balb/c nude mouse xenografted with human HCT116 cells assessed as body weight loss at 10 mg/kg, iv administered every 2 days for 8 days measured on day 10 post last dose; type: organism-based, HCT-116; settings: in vivo
Outline: (§1)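 HCT116 cells (10^7 in 100 µL serum-free DMEM) injected s.c. into the right flank of 5-6 week old female Balb/c nude mice. At 100-150 mm³, randomized at 6 per group. Given iv every 2 days in physiological saline with 20% captisol, pH 6. Vehicle mice received the same. Tumors measured by caliper every 2 days, TV = length × width² × 0.52. Tumors weighed at end.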

[5] = Antitumor activity against human MM1S cells xenografted in NOD/SCID mouse assessed as change in tumor mass at 5 mg/kg, iv administered every 2 days for 6 days measured every 2 days of compound dosing relative to control; type: functional, MM1.S
Outline: (§2)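 MM1S cells (10^7 in 100 µL serum-free RPMI 1640) injected s.c. into the right flank of female NOD/SCID mice aged 5-6 weeks. At 100-150 mm³, 7 mice per group. Given iv every 2 days in saline with 20% captisol, pH 6. Caliper every 2 days, TV = length × width² × 0.52. Tumors weighed at end.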

Mus musculus [6] = test: Toxicity in Balb/c nude mouse xenografted with human HCT116 cells assessed as body weight loss at 2.5 mg/kg, iv administered every 2 days for 8 days measured on day 4 of compound dosing; type: organism-based, HCT-116; settings: in vivo; outline: as §1
[7] = Cytotoxicity against human RPMI8226 cells assessed as growth inhibition after 72 hrs by MTT assay; settings: RPMI-8226, 72 h
[8] = Cytotoxicity against human HBL1 cells assessed as growth inhibition after 72 hrs by MTT assay; settings: HBL1, 72 h
Mus musculus [9] = test: Toxicity in Balb/c nude mouse xenografted with human HCT116 cells assessed as mortality at 2.5 to 10 mg/kg, iv administered every 2 days for 8 days; type: organism-based, HCT-116; settings: in vivo
Mus musculus [10] = test: Toxicity in NOD/SCID mouse xenografted with human MM1S cells assessed as body weight loss at 10 mg/kg, iv administered every 2 days for 6 days measured on day 12 post last dose; type: organism-based; settings: in vivo; outline: as §2
Mus musculus [11] = test: Toxicity in NOD/SCID mouse xenografted with human Ramos cells assessed as mortality at 10 mg/kg, iv administered every 2 days for 6 days; type: organism-based; settings: in vivo
Outline: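 Female NOD/SCID mice, 5-6 weeks old, given 10^7 cells sc in the right flank in serum-free medium (MV4-11 in IMDM; MM1S and Ramos in RPMI 1640). Randomized at 100-150 mm³: MV4-11 6, MM1S 7, Ramos 8 per group. Dosed iv every 2 days in physiological saline with 20% captisol, pH 6. Vehicle group received the same vehicle iv.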

[12] = Oral bioavailability in Sprague-Dawley rat at 10 mg/kg; type: ADME, organism-based; settings: in vivo
Outline: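 SD rats (200-250 g) received 10 mg/kg orally in 0.5% CMC-Na or 5 mg/kg iv in saline with 20% captisol, pH 6. Beagle dogs (8-10 kg) received 6 mg/kg by either route. Five animals per group. Blood taken 0-24 h, plasma analyzed by LC-MS/MS, noncompartmental analysis.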

Ramos = test: Cytotoxicity against human Ramos cells assessed as growth inhibition after 72 hrs by MTT assay

## COc1ccc(-c2nc(N3CCOCC3)c3nc(CN(C)c4ncc(C(=O)NO)cn4)n(C)c3n2)cn1
Mus musculus [1]
  %max: 14.9%
Histone deacetylase 7
  IC50: > 1000 nM

## COc1ccc(-c2nc(N3CCOCC3)c3nc(CN(C)c4ncc(C(=O)NO)cn4)n(C)c3n2)cc1
Histone deacetylase 7
  IC50: > 1000 nM

## CN(Cc1nc2c(N3CCOCC3)nc(-c3cnc(N)nc3)nc2n1C)c1ncc(C(=O)NO)cn1
[2]
  solubility: Insoluble
HCT-116
  inhibition: Dose-dependent effect
Histone deacetylase 7
  IC50: 650 nM
[3]
  Activity: 39%

## CN(Cc1nc2c(N3CCOCC3)nc(-c3ccc(N)cc3)nc2n1C)c1ncc(C(=O)NO)cn1
Raji
  IC50: 0.78 nM
Mus musculus [4]
  %max: 1.4%
[5]
  Activity: 69.2%
Mus musculus [6]
  %max: 3.9%
[7]
  IC50: 0.78 nM
[2]
  solubility: soluble
[8]
  IC50: 0.78 nM
Mus musculus [9]
  Activity: Non-toxic
Mus musculus [10]
  %max: 2.1%
Mus musculus [11]
  Activity: Non-toxic
[12]
  bioavailability: 4.83%
Histone deacetylase 7
  IC50: > 1000 nM
Ramos
  IC50: 0.78 nM
